Laboratory results as given in ChEMBL document CHEMBL1124475, “The thieno[3,2-c]pyridine and furo[3,2-c]pyridine rings: new pharmacophores with potential antipsychotic activity” (J Med Chem, 1989).
Active and inactive are the calls of the source. No cut-off for these calls is given here.

Assays:
[1] = target: T1, Adrenergic receptor alpha-2 (Rattus norvegicus, UniProt P22086+P19328+P22909); test: Ability to bind at alpha-2 adrenergic receptor by displacing [3H]clonidine; type: protein assay
T1 sequence (P22086 whole entry): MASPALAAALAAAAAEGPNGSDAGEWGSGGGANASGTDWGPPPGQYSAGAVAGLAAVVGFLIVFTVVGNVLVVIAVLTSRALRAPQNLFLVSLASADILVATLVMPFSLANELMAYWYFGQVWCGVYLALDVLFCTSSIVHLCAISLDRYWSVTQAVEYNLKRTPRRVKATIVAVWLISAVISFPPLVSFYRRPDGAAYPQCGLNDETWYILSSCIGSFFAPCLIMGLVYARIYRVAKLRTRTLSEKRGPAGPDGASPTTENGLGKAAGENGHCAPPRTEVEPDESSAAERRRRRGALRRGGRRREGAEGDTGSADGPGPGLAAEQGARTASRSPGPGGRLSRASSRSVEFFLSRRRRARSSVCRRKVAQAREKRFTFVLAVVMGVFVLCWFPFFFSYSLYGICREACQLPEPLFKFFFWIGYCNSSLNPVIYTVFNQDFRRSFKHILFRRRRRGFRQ
T1 sequence (P19328 whole entry): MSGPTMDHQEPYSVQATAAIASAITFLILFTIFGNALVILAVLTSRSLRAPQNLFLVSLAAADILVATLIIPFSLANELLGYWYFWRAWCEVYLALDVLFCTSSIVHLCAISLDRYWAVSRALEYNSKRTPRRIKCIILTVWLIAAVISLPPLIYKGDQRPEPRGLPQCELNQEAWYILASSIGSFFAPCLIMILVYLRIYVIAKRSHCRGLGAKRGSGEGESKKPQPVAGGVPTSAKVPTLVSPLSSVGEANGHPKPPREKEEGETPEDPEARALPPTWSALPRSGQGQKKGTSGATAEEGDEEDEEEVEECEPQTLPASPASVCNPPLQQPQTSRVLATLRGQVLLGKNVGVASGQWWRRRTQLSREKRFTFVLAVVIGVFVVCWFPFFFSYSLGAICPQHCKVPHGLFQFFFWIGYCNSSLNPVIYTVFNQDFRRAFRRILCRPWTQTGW
T1 sequence (P22909 whole entry): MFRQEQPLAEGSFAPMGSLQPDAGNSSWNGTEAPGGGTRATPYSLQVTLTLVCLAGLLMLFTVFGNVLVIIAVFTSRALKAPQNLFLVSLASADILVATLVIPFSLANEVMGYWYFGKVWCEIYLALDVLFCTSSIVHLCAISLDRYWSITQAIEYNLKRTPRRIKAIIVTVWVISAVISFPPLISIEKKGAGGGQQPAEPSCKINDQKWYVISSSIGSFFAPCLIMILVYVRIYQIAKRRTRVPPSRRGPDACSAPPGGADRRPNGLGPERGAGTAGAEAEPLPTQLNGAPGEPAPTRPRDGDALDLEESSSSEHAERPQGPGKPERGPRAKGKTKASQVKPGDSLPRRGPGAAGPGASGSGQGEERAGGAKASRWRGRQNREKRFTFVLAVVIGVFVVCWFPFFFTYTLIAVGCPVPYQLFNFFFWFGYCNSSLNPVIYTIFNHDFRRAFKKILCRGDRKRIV

[2] = target: T2, Serotonin 1 (5-HT1) receptor (Rattus norvegicus, UniProt P28564+P30940+P19327+P28565); test: Ability to bind at 5-hydroxytryptamine 1 receptor of rat hippocampus by displacing [3H]5-HT; type: tissue-based
Outline: (§1)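 Rat receptor radioligand displacement, five test-ligand concentrations used to calculate IC50, each assay in duplicate. Some compounds determined four times (in duplicate), with mean IC50 reported.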

[3] = test system: Rattus norvegicus; test: Conditioned avoidance response (CAR) when administered perorally; type: functional; settings: po
[4] = test system: Rattus norvegicus; test: Approximate effective dose (AED) in inhibition of spontaneous motor activity when administered perorally; type: functional
Outline: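 Three groups of five animals, each group at a different dose. Mean log activity count per group compared with vehicle controls, and the difference plotted against log dose. AED taken at the dose giving a 0.3 log-unit (about 2-fold) difference from control.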

[5] = target: T3, D(2) dopamine receptor (Rattus norvegicus, UniProt P61169); test: Ability to bind at Dopamine receptor D2 of rat corpus striatum by displacing [3H]spiperone; outline: as §1
T3 sequence (P61169 whole entry): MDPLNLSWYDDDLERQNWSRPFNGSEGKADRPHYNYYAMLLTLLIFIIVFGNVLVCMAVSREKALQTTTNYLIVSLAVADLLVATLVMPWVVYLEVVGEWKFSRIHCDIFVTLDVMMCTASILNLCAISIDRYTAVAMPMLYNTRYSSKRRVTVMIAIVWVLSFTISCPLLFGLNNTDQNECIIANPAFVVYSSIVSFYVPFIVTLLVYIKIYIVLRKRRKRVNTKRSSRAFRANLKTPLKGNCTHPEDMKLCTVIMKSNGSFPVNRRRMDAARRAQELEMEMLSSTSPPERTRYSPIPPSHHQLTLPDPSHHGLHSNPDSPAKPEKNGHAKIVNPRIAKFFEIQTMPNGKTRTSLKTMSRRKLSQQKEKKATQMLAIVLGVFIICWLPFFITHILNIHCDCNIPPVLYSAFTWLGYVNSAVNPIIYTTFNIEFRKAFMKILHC

[6] = target: T4, Adrenergic receptor alpha-1 (Rattus norvegicus, UniProt P15823+P23944+P43140); test: Ability to bind at alpha-1 adrenergic receptor by displacing [3H]WB-4101; type: protein assay; outline: as §1
T4 sequence (P15823 whole entry): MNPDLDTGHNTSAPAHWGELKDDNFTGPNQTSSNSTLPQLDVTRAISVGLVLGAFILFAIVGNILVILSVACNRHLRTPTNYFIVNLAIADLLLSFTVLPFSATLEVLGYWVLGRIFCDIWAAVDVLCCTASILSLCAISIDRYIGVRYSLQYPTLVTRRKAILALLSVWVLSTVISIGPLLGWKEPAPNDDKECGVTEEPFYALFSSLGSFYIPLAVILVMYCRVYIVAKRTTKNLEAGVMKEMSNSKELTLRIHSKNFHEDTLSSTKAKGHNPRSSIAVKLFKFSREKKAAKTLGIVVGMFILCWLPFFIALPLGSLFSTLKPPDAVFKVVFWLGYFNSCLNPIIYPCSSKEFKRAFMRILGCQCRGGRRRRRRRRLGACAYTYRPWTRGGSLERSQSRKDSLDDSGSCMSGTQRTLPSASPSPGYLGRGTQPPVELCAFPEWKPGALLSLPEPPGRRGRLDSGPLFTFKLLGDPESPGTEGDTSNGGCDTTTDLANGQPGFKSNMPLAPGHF
T4 sequence (P23944 whole entry): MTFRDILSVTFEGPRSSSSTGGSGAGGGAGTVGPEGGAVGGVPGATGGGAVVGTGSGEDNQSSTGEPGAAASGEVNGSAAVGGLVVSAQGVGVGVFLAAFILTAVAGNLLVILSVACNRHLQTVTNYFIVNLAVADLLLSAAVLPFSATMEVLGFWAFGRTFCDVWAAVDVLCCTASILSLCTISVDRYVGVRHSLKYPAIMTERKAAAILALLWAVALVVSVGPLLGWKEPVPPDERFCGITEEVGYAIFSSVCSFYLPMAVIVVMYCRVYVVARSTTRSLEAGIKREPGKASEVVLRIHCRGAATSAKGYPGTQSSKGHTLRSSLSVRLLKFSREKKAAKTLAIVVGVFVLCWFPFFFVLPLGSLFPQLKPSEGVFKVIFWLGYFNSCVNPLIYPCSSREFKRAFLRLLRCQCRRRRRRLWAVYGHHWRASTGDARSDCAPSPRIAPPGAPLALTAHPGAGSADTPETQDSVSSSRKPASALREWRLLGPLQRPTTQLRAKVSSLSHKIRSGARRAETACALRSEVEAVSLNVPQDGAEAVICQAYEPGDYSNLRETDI
T4 sequence (P43140 whole entry): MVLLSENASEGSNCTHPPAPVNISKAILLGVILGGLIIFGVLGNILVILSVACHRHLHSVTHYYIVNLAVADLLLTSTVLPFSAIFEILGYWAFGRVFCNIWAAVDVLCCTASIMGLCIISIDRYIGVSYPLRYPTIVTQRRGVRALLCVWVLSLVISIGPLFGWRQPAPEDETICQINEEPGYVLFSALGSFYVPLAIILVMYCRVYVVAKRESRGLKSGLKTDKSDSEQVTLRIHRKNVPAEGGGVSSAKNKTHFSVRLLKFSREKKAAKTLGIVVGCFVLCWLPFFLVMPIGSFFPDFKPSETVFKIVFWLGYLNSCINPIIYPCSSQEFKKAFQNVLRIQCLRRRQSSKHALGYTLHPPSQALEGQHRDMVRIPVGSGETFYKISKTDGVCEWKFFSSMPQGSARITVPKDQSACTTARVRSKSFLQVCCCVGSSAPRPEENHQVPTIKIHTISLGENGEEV

[7] = target: T5, Serotonin 2 (5-HT2) receptor (Rattus norvegicus, UniProt P30994+P08909+P14842); test: Ability to bind at serotonin 5-hydroxytryptamine 2 receptors of rat cortex by displacing [3H]spiperone
[8] = test system: Rattus norvegicus; test: Reversal of trifluoperazine-induced catalepsy in rats when administered perorally; Inactive; type: functional, organism-based
[9] = species: Rattus norvegicus; test: animal or person; settings: po
[10] = target: T6, 5-hydroxytryptamine receptor 1A (Rattus norvegicus, UniProt P19327); test: Ability to bind at 5-hydroxytryptamine 1A receptor of rat hippocampus by displacing [3H]8-OH-DPAT; type: tissue-based; outline: as §1
T6 sequence (P19327 whole entry): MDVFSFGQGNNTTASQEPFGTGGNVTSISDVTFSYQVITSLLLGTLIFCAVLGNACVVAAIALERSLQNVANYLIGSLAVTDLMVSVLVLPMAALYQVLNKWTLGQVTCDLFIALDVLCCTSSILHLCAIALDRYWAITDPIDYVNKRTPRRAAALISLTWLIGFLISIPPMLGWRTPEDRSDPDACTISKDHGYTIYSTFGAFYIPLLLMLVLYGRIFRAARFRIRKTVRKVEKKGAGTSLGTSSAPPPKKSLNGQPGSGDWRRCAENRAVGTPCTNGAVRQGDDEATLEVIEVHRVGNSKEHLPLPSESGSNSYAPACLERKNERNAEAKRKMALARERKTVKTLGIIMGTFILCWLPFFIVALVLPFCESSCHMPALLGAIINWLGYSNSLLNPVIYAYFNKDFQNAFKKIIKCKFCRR

[11] = test system: Rattus norvegicus; test: Blockade of apomorphine-induced stereotypy in rats when administered perorally; type: functional; settings: po
[12] = test system: Mus musculus; test: Blockade of apomorphine-induced climbing in mice when administered perorally
[13] = test system: Rattus norvegicus; test: Blockade of Sidman-avoidance activity in rats when administered perorally; type: functional
Outline: (§2)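 Rats trained in once-daily Sidman sessions until stable; non-learners after 3 days replaced. Twelve rats dosed 30 min before session. Each rat compared with mean of its previous three drug-free days by paired t test. Testing continued to minimally effective dose; maximum usually 100 mg/kg. MED is mean over 12 animals.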

[14] = test system: Mus musculus; test: Blockade of apomorphine-induced climbing in mice when administered perorally; type: functional; settings: po
Outline: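 Male mice habituated 30 min in individual cages, then dosed orally (distilled H2O or 0.5% Methocel suspension, 10 mL/kg) or vehicle. Apomorphine 1.5 mg/kg sc given 30 min later. Climbing scored at 10, 20, 30 min post-apomorphine. At least five animals per dose, maximum 100 mg/kg.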

[15] = target: T5, Serotonin 2 (5-HT2) receptor; test: Ability to bind at 5-hydroxytryptamine 2 receptor of rat cortex by displacing [3H]spiperone
[16] = target: T3, D(2) dopamine receptor; test: Ability to bind at dopamine receptor D2 of rat corpus striatum by displacing [3H]spiperone
[17] = target: T4, Adrenergic receptor alpha-1; test: Ability to bind at Alpha-1 adrenergic receptor by displacing [3H]WB-4101; type: protein assay
[18] = test system: Rattus norvegicus; test: Blockade of Sidman-avoidance activity in rats when administered perorally; Inactive; type: functional, organism-based; outline: as §2
[19] = test system: Rattus norvegicus; test: Induction of catalepsy in rats when administered perorally; type: functional; settings: po
[20] = test system: Rattus norvegicus; test: Reversal of trifluoperazine-induced catalepsy in rats when administered perorally; Inactive, maximum dose examined was 20 mg/Kg; type: functional, organism-based
[21] = target: T2, Serotonin 1 (5-HT1) receptor; test: Ability to bind at serotonin 5-hydroxytryptamine 1 receptor of rat hippocampus by displacing [3H]5-HT; type: tissue-based

## Cl.c1cc2sccc2c(N2CCNCC2)n1
[1]
  IC50: 113 nM
[2]
  IC50: 71.3 nM
[3]
  ED50: 28.6 mg/kg
[4]
  AED: 20.9 mg/kg
[5]
  IC50: > 1000 nM
[6]
  IC50: 139 nM
[7]
  IC50: 141 nM

## CN(C)CCCN1c2ccccc2Sc2ccc(Cl)cc21 [CHLORPROMAZINE]
[8]
  ED50: inactive
[2]
  IC50: > 1000 nM
[9]
  ED50: 4.1 mg/kg
[10]
  IC50: 372 nM
[11]
  ED50: 9.6 mg/kg
[12]
  MED50: 6 mg/kg
[13]
  MED50: 25 mg/kg

## OC(CCCN1CCN(c2nccc3sccc23)CC1)c1ccc(F)cc1 (stereo unspecified)
[2]
  IC50: 3.8 nM
[3]
  ED50: 9.9 mg/kg
[11]
  ED50: 9 mg/kg
[5]
  IC50: 71.7 nM
[14]
  MED: 10 mg/kg
[6]
  IC50: 22.8 nM
[13]; po
  MED: 10 mg/kg
[7]
  IC50: 5.8 nM

## Cl.O=C1SC2(CCCC2)C(=O)N1CCCCN1CCN(c2nccc3ccsc23)CC1
[8]
  ED50: inactive
[2]
  IC50: 3.7 nM
[3]
  ED50: 43.1 mg/kg
[15]
  IC50: 20.2 nM
[16]
  IC50: 418 nM
[11]
  ED50: 46.7 mg/kg
[17]
  IC50: 36.8 nM
[18]
  MED50: inactive

## CN1CCN(C2=Nc3cc(Cl)ccc3Nc3ccccc32)CC1 [CLOZAPINE]
[19]
  ED50: > 200 mg/kg
[12]
  MED50: 10 mg/kg
[20]
  ED50: inactive
[13]
  MED50: 50 mg/kg

## Cl.c1cc2occc2c(N2CCNCC2)n1
[1]
  IC50: 144 nM
[3]
  ED50: 7.3 mg/kg
[4]
  AED: 10.7 mg/kg
[5]
  IC50: > 1000 nM
[21]
  IC50: 150 nM
[6]
  IC50: 426 nM
[7]
  IC50: 377 nM
